Data as given in ChEMBL document CHEMBL1156788, “A 1,8-naphthyridone derivative targets the HIV-1 Tat-mediated transcription and potently inhibits the HIV-1 replication” (J Med Chem, 2010).
Converted amounts (≈) assume the structure as drawn. The source made the active and inactive calls.

Columns and labels:
[1] = system: Human immunodeficiency virus 1; assay: Antiviral activity against HIV1 3B in human MT4 cells assessed as inhibition of p24 protein production measured delay in infection up to 18 hrs by time-of addition experiment; format: functional, organism-based; settings: in the assay text read “up to 10 hrs” for “up to 18 hrs”
How it was run: (§1)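 Time-of-addition assay. MT-4 cells infected with HIV-1 IIIB at moi 0.5 to synchronize replication. Compounds added at various times from 0 to 25 h post-infection; p24 antigen in supernatant measured by ELISA at 31 h p.i. Reference drugs AZT and ritonavir were given at 100× their MT-4/MTT IC50.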

[2] = Selectivity index, ratio of CC50 for PMA-stimulated human U1 cells to EC50 for HIV1; format: toxicity, cell-based; settings: read-out: Ratio CC50/EC50
How it was run: (§2)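 OM-10.1 or U1 cells at 5 × 10⁵ cells/mL were preincubated with compound for 2 h, then stimulated with TNF-α 1 ng/mL or PMA 0.02 μM. After 2 days at 37 °C, supernatant p24 was measured by ELISA for EC50, and parallel cultures were read by MTT for CC50. SI = CC50/EC50. Mean ± SD of at least three experiments.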

C8166T = assay: Antiviral activity against integrase deficient Simian virus 40/HIV-1 chimera (n/N.Tag.oriT) virus in human C8166T cells assessed as inhibition of viral replication; format: functional, cell-based
How it was run: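 C8166 T-cells were infected with HIV-1 NL4.3 or N/N.Tag.oriT and exposed to a range of compound concentrations. p24 in the supernatant was measured relative to untreated controls (100%). Toxicity was read in parallel by MTT.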

[3] = system: Human immunodeficiency virus 1; assay: Antiviral activity against HIV1 3B in human MT4 cells assessed as protection against virus-induced cytopathogenicity by MTT assay; format: functional, organism-based; settings: Human immunodeficiency virus 1, 3B
How it was run: (§3)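 MT-4 cells at 6 × 10^5 cells/mL, mock- or virus-infected with HIV-1 IIIB or HIV-2 ROD at 100-300 CCID50, with serial 5-fold compound dilutions in triplicate. After 5 days, viability read by MTT at 540 and 690 nm, using the median OD of three wells. EC50 = 50% protection from viral cytopathic effect; CC50 = 50% reduction of OD540 in mock-infected cells. SI = CC50/EC50; mean ± SD of ≥2 experiments.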

[4] = Selectivity index, ratio of CC50 for TNF-alpha-stimulated human OM10.1 cells to EC50 for HIV1; format: toxicity; settings: read-out: Ratio CC50/EC50; how it was run: as §2
[5] = Cytotoxicity against TNF-alpha-stimulated human U1 cells by MTT assay; format: cell-based
How it was run: (§4)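 Latently infected OM-10.1 and U1 cells at 5 × 10^5 cells/mL preincubated 2 h with or without compound, then stimulated with TNF-α 1 ng/mL or PMA 0.02 μM. After 2 days at 37 °C, p24 in supernatant measured by ELISA; viability assessed in parallel by MTT. EC50 = 50% reduction of p24; mean ± SD of ≥3 experiments.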

[6] = Cytotoxicity against human PBMC by MTT assay; format: cell-based; settings: in the assay text read “trypan blue exclusion method” for “MTT assay”
How it was run: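 Cytotoxicity in PHA-stimulated PBMCs read by trypan blue exclusion; CC50 = concentration reducing viability of mock-infected cells by 50%. Mean ± SD of at least two experiments.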

[7] = Selectivity index, ratio of CC50 for human Jurkat cells to EC50 for HIV1; format: toxicity, cell-based; settings: read-out: Ratio CC50/EC50
[8] = system: Human immunodeficiency virus 1; assay: Antiviral activity against HIV1 in human OM10.1 cells assessed as inhibition of TNF-alpha-stimulated viral expression measured by p24 production; format: functional, organism-based; how it was run: as §4
[9] = system: Human immunodeficiency virus 1; assay: Antiviral activity against HIV1 in human U1 cells assessed as inhibition of PMA-stimulated viral expression measured by p24 production; format: functional, organism-based; settings: Human immunodeficiency virus 1, U1; how it was run: as §4
[10] = Cytotoxicity against PMA-stimulated human U1 cells by MTT assay; format: cell-based; how it was run: as §4
[11] = system: Human immunodeficiency virus 1; assay: Antiviral activity against HIV1 3B mutant in human MT4 cells assessed as protection against virus-induced cytopathogenicity by MTT assay; format: functional, organism-based; settings: Human immunodeficiency virus 1, 3B
How it was run: (§5)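 Virus added at 100-300 CCID50 to MT-4 cells (6 × 10⁵ cells/mL) together with serial 5-fold compound dilutions, triplicate wells. Viability read by MTT after 5 days at 540 and 690 nm, using the median OD of three wells. EC50 is the concentration giving 50% protection from virus-induced cytopathic effect. Mean ± SD of at least two experiments.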

[12] = Selectivity index, ratio of CC50 for PMA-stimulated human OM10.1 cells to EC50 for HIV1; format: toxicity; settings: read-out: Ratio CC50/EC50; how it was run: as §2
[13] = Selectivity index, ratio of CC50 for human MT4 cells to EC50 for HIV1 3B mutant; format: toxicity, cell-based; settings: read-out: Ratio CC50/EC50
How it was run: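 SI = CC50 in mock-infected MT-4 cells (MTT, 5 days) divided by EC50 against the selected mutant in the MT-4 MTT cytopathicity assay.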

[14] = system: Human immunodeficiency virus 1; assay: Antiviral activity against HIV1 3B in human MT4 cells assessed as inhibition of p24 protein production measured delay in infection up to 10 hrs by time-of addition experiment; format: functional, organism-based; how it was run: as §1
[15] = Cytotoxicity against PMA-stimulated human OM10.1 cells by MTT assay; format: cell-based; how it was run: as §4
[16] = Cytotoxicity against TNF-alpha-stimulated human OM10.1 cells by MTT assay; format: cell-based; how it was run: as §4
[17] = system: Human immunodeficiency virus 2; assay: Antiviral activity against HIV2 ROD in human MT4 cells assessed as protection against virus-induced cytopathogenicity by MTT assay; format: functional, organism-based; settings: Human immunodeficiency virus 2, ISOLATE ROD; how it was run: as §3
[18] = Selectivity index, ratio of CC50 for TNF-alpha-stimulated human U1 cells to EC50 for HIV1; format: toxicity, cell-based; settings: read-out: Ratio CC50/EC50; how it was run: as §2
[19] = system: Human immunodeficiency virus 1; assay: Antiviral activity against HIV1 in human PBMC assessed as inhibition of p24 protein production by MTT assay; format: functional, organism-based; settings: in the assay text read “by ELISA” for “by MTT assay”
How it was run: (§6)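 PBMCs from healthy donors isolated by density centrifugation and stimulated 3 days with PHA. Blasts washed, plated at 2 × 10^5 per well with serial compound dilutions and infected with HIV at 1000 CCID50/mL. Medium and compound refreshed at day 4; p24 in supernatant measured by ELISA at day 7. EC50 = 50% inhibition of p24; SI = CC50/EC50.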

[20] = system: Human immunodeficiency virus 1; assay: Antiviral activity against HIV1 in human OM10.1 cells assessed as inhibition of PMA-stimulated viral expression measured by p24 production; format: functional, organism-based; how it was run: as §4
[21] = Selectivity index, ratio of CC50 for human MT4 cells to EC50 for HIV2 ROD; format: toxicity, cell-based; settings: read-out: Ratio CC50/EC50; how it was run: as §3
[22] = Cytotoxicity against human Jurkat cells by MTT assay; format: cell-based
[23] = Selectivity index, ratio of CC50 for human MT4 cells to EC50 for HIV1 3B; format: toxicity, cell-based; settings: read-out: Ratio CC50/EC50; how it was run: as §3
[24] = Selectivity index, ratio of CC50 for human MT4 cells to EC50 for HIV1 3B mutant after 60 passage resistance selection by MTT assay; format: toxicity, cell-based; settings: read-out: Ratio CC50/EC50
[25] = system: Human immunodeficiency virus 1; assay: Antiviral activity against HIV1 3B mutant in human MT4 cells assessed as protection against virus-induced cytopathogenicity after 60 passage resistance selection by MTT assay; format: functional, organism-based; settings: Human immunodeficiency virus 1, 3B; how it was run: as §5
[26] = system: Human immunodeficiency virus 1; assay: Antiviral activity against HIV1 in human Jurkat cells assessed as inhibition of GFP expression by flow cytometry; settings: Human immunodeficiency virus 1, Jurkat
[27] = Cytotoxicity against human MT4 cells by MTT assay; format: cell-based; how it was run: as §3
[28] = system: Human immunodeficiency virus 1; assay: Antiviral activity against HIV1 in human U1 cells assessed as inhibition of TNF-alpha-stimulated viral expression measured by p24 production; format: functional, organism-based; settings: Human immunodeficiency virus 1, U1; how it was run: as §4
[29] = Selectivity index, ratio of CC50 for human PBMC to EC50 for HIV1; how it was run: as §6
[30] = system: Human immunodeficiency virus 1; assay: Antiviral activity against HIV1 3B in human […] cells assessed as inhibition of p24 production; format: functional, organism-based; settings: Human immunodeficiency virus 1, 3B
How it was run: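 Chronically infected HuT-78 cells washed with PBS and pelleted three times, then 200000 cells per 1 mL seeded with test compound at set concentrations. Grown 44 h; supernatant p24 measured by ELISA. EC50 = 50% reduction of p24 production; mean ± SD of at least three separate experiments. Nevirapine and ritonavir included as controls.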

[31] = system: Human immunodeficiency virus 1; assay: Antiviral activity against HIV1 in human HeLa cells assessed as inhibition of Tat-mediated transcription after 24 hrs by LTR-driven luciferase reporter assay; format: functional, organism-based
How it was run: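 HeLa clone carrying an HIV-1 LTR-luciferase reporter, activated with subsaturating Tat or left without Tat for basal promoter activity. Cells incubated with increasing compound concentrations; luciferase measured in cell lysates 24 h after treatment. Controls were DMSO vehicle, untreated cells and flavopiridol at 10 μM.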

[32] = Cytotoxicity against human HuT78 by MTT assay; format: cell-based; settings: HuT78 cells
How it was run: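 Chronically infected HuT-78 cells; CC50 defined as the concentration reducing cell viability by 50%, measured by the MTT method. Mean ± SD of at least three separate experiments.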

[33] = system: Human immunodeficiency virus 1; assay: Antiviral activity against HIV1 3B in human MT4 cells assessed as inhibition of p24 protein production measured delay in infection up to 5 hrs by time-of addition experiment; format: functional, organism-based; settings: in the assay text read “up to 10 hrs” for “up to 5 hrs”; how it was run: as §1

Cn1cc(C(=O)O)c(=O)c2ccc(N3CCN(c4nc5ccccc5s4)CC3)nc21
Activity [1]: Active | selectivity ratio [2]: 1330 | Activity (C8166T): Active | EC50 [3]: 0.03 µg/mL (≈ 0.0712 µM) | selectivity ratio [4]: 422 | CC50 [5]: 0.99 µg/mL (≈ 2.35 µM) | CC50 [6]: 10.3 µg/mL (≈ 24.5 µM) | selectivity ratio [7]: 44 | EC50 [8]: 0.003 µg/mL (≈ 0.00712 µM) | EC50 [9]: 0.002 µg/mL (≈ 0.00475 µM) | CC50 [10]: 2.67 µg/mL (≈ 6.33 µM) | EC50 [11]: 0.019 µg/mL (≈ 0.0451 µM) | selectivity ratio [12]: 189 | selectivity ratio [13]: 1280 | Activity [14]: Active | CC50 [15]: 0.75 µg/mL (≈ 1.78 µM) | CC50 [16]: 1.27 µg/mL (≈ 3.01 µM) | EC50 [17]: 0.02 µg/mL (≈ 0.0475 µM) | selectivity ratio [18]: 330 | EC50 [19]: 0.6 µg/mL (≈ 1.42 µM) | EC50 [20]: 0.004 µg/mL (≈ 0.00949 µM) | selectivity ratio [21]: 522 | CC50 [22]: 15.1 µg/mL (≈ 35.9 µM) | selectivity ratio [23]: 457 | selectivity ratio [24]: 1420 | EC50 [25]: 0.017 µg/mL (≈ 0.0403 µM) | EC50 [26]: 0.34 µg/mL (≈ 0.807 µM) | CC50 [27]: 12.1 µg/mL (≈ 28.6 µM) | EC50 [28]: 0.003 µg/mL (≈ 0.00712 µM) | Ratio CC50/EC50 [29]: 17 | EC50 [30]: 0.032 µg/mL (≈ 0.0759 µM) | Activity [31]: Dose-dependent effect | CC50 [32]: > 10 µg/mL | Activity [33]: Active

Cn1cc(C(=O)O)c(=O)c2ccc(N3CCN(c4cccc(C(F)(F)F)c4)CC3)nc21
EC50 [3]: > 0.41 µg/mL | EC50 [17]: > 0.41 µg/mL | selectivity ratio [21]: < 1 | selectivity ratio [23]: < 1 | CC50 [27]: 0.41 µg/mL (≈ 0.948 µM)

Cn1cc(C(=O)O)c(=O)c2ccc(N3CCN(c4nccs4)CC3)nc21
EC50 [3]: 3.15 µg/mL (≈ 8.48 µM) | EC50 [17]: 0.922 µg/mL (≈ 2.48 µM) | selectivity ratio [21]: > 136 | selectivity ratio [23]: > 40 | CC50 [27]: > 125 µg/mL

Cn1cc(C(=O)O)c(=O)c2ccc(N3CCN(c4ccccn4)CC3)nc21
EC50 [3]: 0.62 µg/mL (≈ 1.7 µM) | EC50 [17]: 0.55 µg/mL (≈ 1.51 µM) | selectivity ratio [21]: 18 | selectivity ratio [23]: 16 | CC50 [27]: 9.93 µg/mL (≈ 27.2 µM)
